In ChEMBL document CHEMBL2176984, “Target Selectivity of FimH Antagonists” (J Med Chem, 2012) one finds inhibition and IC50 data, which are given here for five molecules.

A word on the inhibition: it is the share of the control response that was lost under treatment. The term IC50 denotes the concentration at which inhibition is half-maximal. Low values mean greater potency, high ones weaker potency.

Experiment [1] concerns the target C-type lectin domain family 4 member K (Homo sapiens, UniProt Q9UJ71). Description: Displacement of biotinylated-TM PAA from human langerin at 1 mM after 3 hrs by colorimetry. The method in brief:
(§1)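 Proteins were coated overnight at 4 °C in 20 mM HEPES pH 7.4, 150 mM NaCl and 10 mM CaCl2, then blocked with 3% BSA for 2 h at 4 °C. FimH was a CRD-thrombin-6His construct expressed in E. coli HM125; DC-SIGN and DC-SIGNR were CRD-Fc chimeras made in stably transfected CHO-K1. Compound at 1 mM final was co-added with streptavidin-HRP-coupled TM-PAA, incubated 3 h at 25 °C and 350 rpm, then read by ABTS OD 415 nm. No-antagonist signal was set to 100% and no-polymer background to 0%.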

Experiment [2] has as its target T1, Macrophage mannose receptor 1 (Homo sapiens) (UniProt P22897).
T1 sequence (whole entry): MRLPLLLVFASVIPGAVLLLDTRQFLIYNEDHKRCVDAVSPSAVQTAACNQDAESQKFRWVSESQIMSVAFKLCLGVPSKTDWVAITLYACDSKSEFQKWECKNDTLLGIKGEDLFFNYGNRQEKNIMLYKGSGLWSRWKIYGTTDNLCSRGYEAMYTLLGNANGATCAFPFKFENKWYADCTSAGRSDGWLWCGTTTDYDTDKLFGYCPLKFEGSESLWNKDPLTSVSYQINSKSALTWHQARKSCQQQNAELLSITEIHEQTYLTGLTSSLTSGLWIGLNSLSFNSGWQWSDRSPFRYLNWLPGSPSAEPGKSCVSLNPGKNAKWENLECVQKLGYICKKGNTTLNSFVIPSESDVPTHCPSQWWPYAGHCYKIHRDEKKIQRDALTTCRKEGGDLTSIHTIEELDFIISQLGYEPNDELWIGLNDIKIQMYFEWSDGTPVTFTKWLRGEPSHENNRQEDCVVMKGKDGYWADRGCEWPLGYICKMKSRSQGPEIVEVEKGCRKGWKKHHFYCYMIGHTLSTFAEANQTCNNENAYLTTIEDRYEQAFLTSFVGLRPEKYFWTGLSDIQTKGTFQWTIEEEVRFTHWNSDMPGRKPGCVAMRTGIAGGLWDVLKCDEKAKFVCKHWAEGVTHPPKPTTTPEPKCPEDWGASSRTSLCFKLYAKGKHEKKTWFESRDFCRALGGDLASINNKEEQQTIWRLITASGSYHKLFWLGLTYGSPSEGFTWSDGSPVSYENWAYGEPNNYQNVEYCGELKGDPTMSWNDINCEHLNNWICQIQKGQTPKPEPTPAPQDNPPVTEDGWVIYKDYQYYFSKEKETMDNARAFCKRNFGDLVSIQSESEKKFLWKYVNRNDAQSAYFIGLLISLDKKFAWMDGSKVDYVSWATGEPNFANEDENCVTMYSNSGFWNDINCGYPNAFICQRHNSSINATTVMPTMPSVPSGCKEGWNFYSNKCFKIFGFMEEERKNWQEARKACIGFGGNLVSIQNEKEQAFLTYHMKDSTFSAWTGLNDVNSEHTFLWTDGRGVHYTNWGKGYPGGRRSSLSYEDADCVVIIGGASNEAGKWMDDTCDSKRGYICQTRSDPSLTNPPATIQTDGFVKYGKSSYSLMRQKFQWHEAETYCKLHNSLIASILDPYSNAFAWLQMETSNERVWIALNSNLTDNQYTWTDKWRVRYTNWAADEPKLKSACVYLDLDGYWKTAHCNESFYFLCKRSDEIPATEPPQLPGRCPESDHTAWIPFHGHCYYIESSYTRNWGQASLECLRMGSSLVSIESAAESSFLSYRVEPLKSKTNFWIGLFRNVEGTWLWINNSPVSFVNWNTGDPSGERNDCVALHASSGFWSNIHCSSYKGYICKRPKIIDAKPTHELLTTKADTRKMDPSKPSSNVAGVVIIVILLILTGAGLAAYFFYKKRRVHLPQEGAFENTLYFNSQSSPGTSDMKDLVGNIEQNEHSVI
Description: Displacement of biotinylated-TM PAA from human MMR at 1 mM after 3 hrs by colorimetry. An outline of the steps:
as §1

In experiment [3] the target is T2, CD209 antigen (Homo sapiens) (UniProt Q9NNX6).
T2 sequence (whole entry): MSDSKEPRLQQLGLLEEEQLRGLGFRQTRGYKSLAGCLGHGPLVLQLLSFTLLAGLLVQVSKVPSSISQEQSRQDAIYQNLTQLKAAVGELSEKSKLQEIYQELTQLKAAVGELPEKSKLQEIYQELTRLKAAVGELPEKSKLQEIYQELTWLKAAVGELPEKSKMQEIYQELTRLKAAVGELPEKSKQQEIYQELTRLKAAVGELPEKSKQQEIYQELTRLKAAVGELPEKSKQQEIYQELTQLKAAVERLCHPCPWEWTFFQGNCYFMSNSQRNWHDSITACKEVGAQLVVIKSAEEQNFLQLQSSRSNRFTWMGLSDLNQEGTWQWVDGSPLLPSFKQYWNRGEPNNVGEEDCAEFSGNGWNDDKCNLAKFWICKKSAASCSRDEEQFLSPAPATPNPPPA
The experiment in a line: Displacement of biotinylated-TM PAA from human DC-SIGN at 1 mM after 3 hrs by colorimetry. An outline of the steps:
as §1

Experiment [4] deals with Mannose-binding protein C (Homo sapiens) (UniProt P11226). Description: Displacement of biotinylated-TM PAA from human MBP at 1 mM after 3 hrs by colorimetry. The method in brief: as §1
Experiment [5] is described as follows: Displacement of biotinylated-TM PAA from Escherichia coli FimH expressed in Escherichia coli HM125 after 3 hrs by colorimetry.
The next experiment deals with Escherichia coli. The experiment in a line: Displacement of biotinylated-TM PAA from Escherichia coli FimH expressed in Escherichia coli HM125 at 1 mM after 3 hrs by colorimetry. An outline of the steps:
as §1

The target of experiment [6] is T3, C-type lectin domain family 4 member M (Homo sapiens) (UniProt Q9H2X3).
T3 sequence (whole entry): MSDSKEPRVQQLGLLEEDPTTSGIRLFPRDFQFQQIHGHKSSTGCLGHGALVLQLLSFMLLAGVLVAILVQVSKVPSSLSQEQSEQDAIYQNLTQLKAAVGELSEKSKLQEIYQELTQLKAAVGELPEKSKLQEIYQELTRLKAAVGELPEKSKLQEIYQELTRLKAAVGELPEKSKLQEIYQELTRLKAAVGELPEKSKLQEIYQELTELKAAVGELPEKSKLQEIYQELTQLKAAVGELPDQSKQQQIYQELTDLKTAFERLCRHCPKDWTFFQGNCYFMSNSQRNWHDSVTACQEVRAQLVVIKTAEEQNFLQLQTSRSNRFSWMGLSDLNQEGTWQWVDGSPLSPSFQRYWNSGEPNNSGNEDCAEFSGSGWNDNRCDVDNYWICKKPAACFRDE
Description: Displacement of biotinylated-TM PAA from human DC-SIGNR at 1 mM after 3 hrs by colorimetry. An outline of the steps:
as §1

The source made the active and inactive calls. No cut-off for these calls is given here.

Sequence of Mannose-binding protein C (Homo sapiens) (P11226 whole entry): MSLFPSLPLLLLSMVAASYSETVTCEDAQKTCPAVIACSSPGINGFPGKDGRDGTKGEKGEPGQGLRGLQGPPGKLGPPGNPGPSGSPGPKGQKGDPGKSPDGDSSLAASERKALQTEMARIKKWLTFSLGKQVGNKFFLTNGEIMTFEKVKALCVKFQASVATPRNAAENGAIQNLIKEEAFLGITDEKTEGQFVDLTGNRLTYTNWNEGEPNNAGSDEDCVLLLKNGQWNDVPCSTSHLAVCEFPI
Sequence of C-type lectin domain family 4 member K (Q9UJ71 whole entry, the tested form may be a part): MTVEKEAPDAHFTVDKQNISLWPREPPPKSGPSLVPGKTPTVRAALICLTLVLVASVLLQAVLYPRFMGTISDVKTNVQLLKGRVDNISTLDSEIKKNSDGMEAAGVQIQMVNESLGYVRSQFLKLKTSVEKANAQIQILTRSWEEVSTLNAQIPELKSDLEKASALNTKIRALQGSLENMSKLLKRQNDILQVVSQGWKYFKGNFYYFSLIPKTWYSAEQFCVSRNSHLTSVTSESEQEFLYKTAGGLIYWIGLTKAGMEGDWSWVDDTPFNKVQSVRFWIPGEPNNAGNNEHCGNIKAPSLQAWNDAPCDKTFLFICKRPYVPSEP

As for `O=C(O)c1ccc(-c2ccc(O[C@H]3O[C@H](CO)[C@@H](O)[C@H](O)[C@@H]3O)cc2)cc1`, the inhibition entry in experiment [1], in experiment [2], in experiment [3], in experiment [4] and in experiment [6] was “inactive” throughout. In experiment [5], this molecule displayed an IC50 of 17 nM. Besides, the inhibition entry in the experiment with Escherichia coli is “Active”.

Consider `O=C(O)c1ccc(-c2ccc(O[C@H]3O[C@H](CO)[C@@H](O)[C@H](O)[C@@H]3O)c(Cl)c2)cc1`, for which the inhibition in experiment [1] amounted to 63%; in experiment [2] it was 54%. Moreover, the inhibition result in experiment [3], in experiment [4] and in experiment [6] was “inactive” throughout. In the experiment with Escherichia coli, the inhibition result was “Active”.

Turning to `O=C(O)c1ccc2c(ccn2-c2ccc(O[C@H]3O[C@H](CO)[C@@H](O)[C@H](O)[C@@H]3O)c(Cl)c2)c1`, the inhibition result in experiment [1], in experiment [3], in experiment [4] and in experiment [6] was “inactive” in each case. In experiment [2], this molecule displayed an inhibition of 58%. In experiment [5], the IC50 worked out at 20 nM. Besides, in the experiment with Escherichia coli, the inhibition entry is “Active”.

With `CCCCCCCO[C@H]1O[C@H](CO)[C@@H](O)[C@H](O)[C@@H]1O`, the inhibition entry in experiment [1], in experiment [2], in experiment [3], in experiment [4] and in experiment [6] was “inactive” throughout. The IC50 in experiment [5] was 65 nM. Further, the inhibition entry in the experiment on Escherichia coli is “Active”.

As to `CN1CCN(c2c(Nc3ccc(O[C@H]4O[C@H](CO)[C@@H](O)[C@H](O)[C@@H]4O)c(Cl)c3)c(=O)c2=O)CC1`, the inhibition entry in experiment [1], in experiment [2], in experiment [3], in experiment [4] and in experiment [6] was “inactive” each time. The molecule further came in with an IC50 in experiment [5] of 31 nM. In addition, the inhibition result in the experiment with Escherichia coli was “Active”.
